ChEMBL document CHEMBL2375304, “Synthesis and anticancer activity of novel 2-pyridyl hexahyrocyclooctathieno[2,3-d]pyrimidine derivatives” (2013)

Key:
Type in all cases: functional
SNB-75 = assay: Growth inhibition of human SNB75 cells at 10^-5 M after 48 hrs by Sulforhodamine B assay relative to control; conditions: SNB-75, 48 h, read-out: GI
Procedure, shortened: (§1)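 Single-dose primary screen at 10⁻⁵ M across 49 lines. Cells were plated 24 h beforehand, with a TCA-fixed time-zero plate, then exposed 48 h at 37 °C, 5% CO2. Cells were fixed with cold TCA, stained with SRB and read at 515 nm. Percent growth was calculated against time-zero and untreated-control absorbances.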

SF-295 = assay: Growth inhibition of human SF295 cells at 10^-5 M after 48 hrs by Sulforhodamine B assay relative to control; conditions: SF-295, 48 h, read-out: GI; procedure, shortened: as §1
SF-268 = assay: Growth inhibition of human SF268 cells at 10^-5 M after 48 hrs by Sulforhodamine B assay relative to control; conditions: SF-268, 48 h, read-out: GI; procedure, shortened: as §1
SW-620 = assay: Growth inhibition of human SW620 cells at 10^-5 M after 48 hrs by Sulforhodamine B assay relative to control; conditions: SW-620, 48 h, read-out: GI; procedure, shortened: as §1
HT-29 = assay: Growth inhibition of human HT-29 cells at 10^-5 M after 48 hrs by Sulforhodamine B assay relative to control; conditions: HT-29, 48 h, read-out: GI
Procedure, shortened: (§2)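 Single-dose screen at 10⁻⁵ M. Cells are preincubated 24 h at 37 °C in 5% CO2, then exposed to the compound, diluted from a DMSO stock into medium with gentamicin, for 48 h. Adherent cells are fixed with cold TCA (final 10%) and suspension cells with TCA (final 16%). Cells are stained with 0.4% SRB in 1% acetic acid and bound dye is read at 515 nm. Percent growth inhibition is taken against control wells and time-zero plates.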

HL-60(TB) = assay: Growth inhibition of human HL-60(TB) cells at 10^-5 M after 48 hrs by Sulforhodamine B assay relative to control; conditions: HL-60, 48 h, read-out: GI
Procedure, shortened: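 First-stage single-dose screen at 10⁻⁵ M. Cells pre-incubated 24 h at 37 °C, 5% CO2, then exposed to drug for 48 h. Settled cells fixed with TCA (final 16%), SRB-stained and read at 515 nm. Percentage growth inhibition is derived from treated, untreated control and time-zero absorbances.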

DU-145 = assay: Growth inhibition of human DU145 cells at 10^-5 M after 48 hrs by Sulforhodamine B assay relative to control; conditions: DU-145, 48 h, read-out: GI; procedure, shortened: as §2
PC-3 = assay: Growth inhibition of human PC3 cells at 10^-5 M after 48 hrs by Sulforhodamine B assay relative to control; conditions: PC-3, 48 h, read-out: GI; procedure, shortened: as §1
A498 = assay: Growth inhibition of human A498 cells at 10^-5 M after 48 hrs by Sulforhodamine B assay relative to control; conditions: A498, 48 h, read-out: GI; procedure, shortened: as §2
OVCAR-5 = assay: Growth inhibition of human OVCAR5 cells at 10^-5 M after 48 hrs by Sulforhodamine B assay relative to control; conditions: OVCAR-5, 48 h, read-out: GI; procedure, shortened: as §1
OVCAR-3 = assay: Growth inhibition of human OVCAR3 cells at 10^-5 M after 48 hrs by Sulforhodamine B assay relative to control; conditions: OVCAR-3, 48 h, read-out: GI; procedure, shortened: as §1

Structure (SMILES): COc1ccc(N2CCN(c3nc(-c4ccncc4)nc4sc5c(c34)CCCCCC5)CC2)cc1
- inhibition of growth at 10 µM (SNB-75): -13.7%
- inhibition of growth at 10 µM (SF-295): 11.5%
- inhibition of growth at 10 µM (SF-268): 2.5%
- inhibition of growth at 10 µM (SW-620): 1.53%
- inhibition of growth at 10 µM (HT-29): 23.4%
- inhibition of growth at 10 µM (HL-60(TB)): 15.2%
- inhibition of growth at 10 µM (DU-145): 2.73%
- inhibition of growth at 10 µM (PC-3): 44.5%
- inhibition of growth at 10 µM (A498): 6.97%
- inhibition of growth at 10 µM (OVCAR-5): 2.26%
- inhibition of growth at 10 µM (OVCAR-3): 9.75%
